SMILES strings stand for the structures.

For assay [1], the target named is T1, Potassium voltage-gated channel subfamily A member 3 (Homo sapiens, UniProt P22001). Nature of the assay: Inhibitory activity against voltage-gated potassium channel subunit Kv1.3. The format is functional.
Assay [2] deals with T1, Potassium voltage-gated channel subfamily A member 3. Description: Inhibition of voltage-gated potassium channel subunit Kv1.3 in chinese hamster ovary cells. The format is functional, cell-based. Summed up:
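Depolarization-induced ⁸⁶Rb⁺ efflux measured in CHO cells stably transfected with human Kv1.3 channel (Rb_Kv functional assay), with short compound incubation; IC50 reported.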

For assay [3] the target is unchanged. Description: Relative T cell IC50 compared to IC50 for correolide assay. The format is functional, cell-based. Summed up: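 Ratio of correolide IC50 to compound IC50 in the anti-CD3-stimulated human peripheral blood T cell proliferation assay; a larger value means greater potency.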
For assay [4] the target is unchanged. Description: Inhibitory activity against voltage-gated potassium channel subunit Kv1.3 of human T cells. The format is functional, cell-based, T-cell.

T1 sequence (P22001 whole entry): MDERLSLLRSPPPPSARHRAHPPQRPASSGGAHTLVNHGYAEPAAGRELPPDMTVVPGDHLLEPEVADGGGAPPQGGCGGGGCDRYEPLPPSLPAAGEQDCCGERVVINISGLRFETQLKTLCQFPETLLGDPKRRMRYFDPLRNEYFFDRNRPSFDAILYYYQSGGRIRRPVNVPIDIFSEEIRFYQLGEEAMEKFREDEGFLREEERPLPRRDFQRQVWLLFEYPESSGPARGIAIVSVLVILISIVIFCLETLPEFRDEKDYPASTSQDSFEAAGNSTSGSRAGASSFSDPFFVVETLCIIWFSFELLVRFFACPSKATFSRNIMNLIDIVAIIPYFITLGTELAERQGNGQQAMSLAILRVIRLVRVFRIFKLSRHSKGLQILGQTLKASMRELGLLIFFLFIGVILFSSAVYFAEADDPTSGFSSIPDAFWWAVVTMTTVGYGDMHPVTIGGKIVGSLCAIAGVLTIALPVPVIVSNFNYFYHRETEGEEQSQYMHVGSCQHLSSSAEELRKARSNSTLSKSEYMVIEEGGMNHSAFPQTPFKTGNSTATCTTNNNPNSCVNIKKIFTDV

Take `CC(=O)O[C@H]1C2[C@@](C)(CCC3C(=O)C(C)=C[C@@H](OC(C)=O)[C@@]32C)C2C=CCOC[C@]2([C@@H](C)OC(C)=O)[C@H]1OC(C)=O` (some centres undefined): the IC50 in assay [1] turned out to be 5600 nM. `C=C1C[C@@]2(O)C3CC[C@]4(C)C([C@H](OC(C)=O)[C@H](OC(C)=O)[C@@]5([C@@H](C)OC(C)=O)COCC=CC45)[C@@]3(C)[C@H](OC(C)=O)[C@H](OC(C)=O)[C@@]2(C)C2(C(=O)OC)O[C@H]12` (some centres undefined) showed a half-inhibitory concentration (IC50) in assay [1] of 10 nM. The same measure, in the same setting: the value for `COC(=O)C12O[C@@H]1C(=O)CC1(O)C3CC[C@]4(C)C([C@H](OC(C)=O)[C@H](OC(C)=O)[C@@]5([C@@H](C)OC(C)=O)COCC=CC45)[C@@]3(C)[C@H](OC(C)=O)[C@H](OC(C)=O)[C@]12C` (some centres undefined) was 35 nM.

As to `CCOc1ccccc1CCC1(O)C(C)=C[C@@H](OC(C)=O)[C@@]2(C)C1CC[C@]1(C)C2[C@H](OC(C)=O)[C@H](OC(C)=O)[C@@]2([C@@H](C)OC(C)=O)COCC=CC12` (some centres undefined), the concentration for half-maximal inhibition (IC50) in assay [2] was found to be 34 nM; in assay [4], 80 nM. In addition, the Ratio in assay [3] stood at 2.3.

`CC(=O)O[C@H]1C2[C@@](C)(CCC3C(O)(CC(C)(C)c4ccccc4)C(C)=C[C@@H](OC(C)=O)[C@@]32C)C2C=CCOC[C@]2([C@@H](C)OC(C)=O)[C@H]1OC(C)=O` (some centres undefined): the IC50 in assay [2] worked out at 19 nM; in assay [4], 184 nM. Further, in assay [3], the Ratio was found to be 1.
